What was measured:
[1] = Inhibition of HIV integrase strand transfer activity; set-up: species or system Human immunodeficiency virus
Procedure, shortened: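 Strand transfer was run with biotinylated donor DNA bound to streptavidin-coated plates and DIG-tagged target DNA. Values are means of at least two experiments.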

[2] = tested on: Human immunodeficiency virus 1; experiment: Antiviral activity against HIV1 3B infected in human MT2 cells after 5 days by chemiluminescence in presence of fetal bovine serum; assay type: functional, organism-based; conditions: Human immunodeficiency virus 1, 3B, MT2, 120 h
Procedure, shortened: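 HIV-1 IIIB infected MT-2 cells at m.o.i. 0.01 for 3 h, then ~1.5 × 10⁴ cells per well were added to 9 fivefold serial drug dilutions in triplicate in medium with 10% FBS. Plates ran 5 days at 37 °C. CellTiter-Glo was added with 10 min room-temperature lysis, and chemiluminescence was read. Values are means of at least two experiments.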

[3] = tested on: Human immunodeficiency virus 1; experiment: Antiviral activity against HIV1 3B infected in human MT2 cells after 5 days by chemiluminescence in presence of human serum albumin; assay type: functional, organism-based; conditions: Human immunodeficiency virus 1, 3B, MT2, 120 h
Procedure, shortened: (§1)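 Same MT-2/HIV-1 IIIB 5-day CellTiter-Glo chemiluminescence assay in 10% FBS, with physiological HSA (35 mg/ml) and α1-AGP (1.5 mg/ml) added. Shift fold is EC50 with these serum proteins divided by EC50 in 10% FBS alone.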

[4] = tested on: Human immunodeficiency virus 1; experiment: Ratio of EC50 for HIV1 3B in presence of human serum proteins to EC50 for HIV1 3B in presence of fetal bovine serum; assay type: functional; procedure, shortened: as §1
[5] = Clearance in iv dosed dog; assay type: ADME, organism-based, Canis lupus familiaris; conditions: in vivo
Procedure, shortened: (§2)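 Rats and dogs received compound as free parent in solution (EtOH, PG, PEG400 and citric acid), at pH 3.3 for iv and pH 2.2 for oral dosing. Half-life and total body clearance come from the iv groups. Oral F (%) is from po versus iv AUC. Values are means of three animals per study.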

[6] = Half life in iv dosed rat; assay type: ADME, organism-based; conditions: in vivo; procedure, shortened: as §2
[7] = Oral bioavailability in rat; assay type: ADME, organism-based; conditions: in vivo; procedure, shortened: as §2
[8] = Half life in iv dosed dog; assay type: ADME, organism-based, Canis lupus familiaris; conditions: in vivo; procedure, shortened: as §2
[9] = Clearance in iv dosed rat; assay type: ADME, organism-based; conditions: in vivo; procedure, shortened: as §2
[10] = Oral bioavailability in dog; assay type: ADME, organism-based, Canis lupus familiaris; conditions: in vivo; procedure, shortened: as §2

| SMILES | IC50 [1] [nM] | EC50 [2] [nM] | EC50 [3] [nM] | clearance [5] [mL/min/kg] | half-life [6] [h] | bioavailability [7] [%] | half-life [8] [h] | clearance [9] [mL/min/kg] | bioavailability [10] [%] | Ratio EC50 [4] |
| --- | --- | --- | --- | --- | --- | --- | --- | --- | --- | --- |
| CN(c1c2c(c(O)c3ncccc13)C(=O)N(Cc1cccc(Cl)c1F)C2)S(C)(=O)=O | 61 | 6 | 18 |  |  |  |  |  |  | 3 |
| CN(c1c2c(c(O)c3ncccc13)C(=O)N(Cc1ccccc1)C2)S(C)(=O)=O | 120 | 35 |  |  |  |  |  |  |  |  |
| CNC(=O)c1cc(F)ccc1CN1Cc2c(c(O)c3ncccc3c2N(C)S(C)(=O)=O)C1=O | 74 | 32 | 90 |  |  |  |  |  |  | 2.8 |
| CN(c1c2c(c(O)c3ncccc13)C(=O)N(Cc1ccc(F)c(Cl)c1F)C2)S(C)(=O)=O | 135 | 5 | 18 |  |  |  |  |  |  | 3.6 |
| Cc1nnc(C(=O)NC(C)(C)c2nc(C(=O)NCc3ccc(F)cc3)c(O)c(=O)n2C)o1 [RALTEGRAVIR] | 40 | 4 | 20 |  |  |  |  |  |  |  |

Further lines, with some results ahead:

| IC50 [1] [nM] | EC50 [2] [nM] | EC50 [3] [nM] | clearance [5] [mL/min/kg] | half-life [6] [h] | bioavailability [7] [%] | half-life [8] [h] | clearance [9] [mL/min/kg] | bioavailability [10] [%] | SMILES | Ratio EC50 [4] |
| --- | --- | --- | --- | --- | --- | --- | --- | --- | --- | --- |
| 39 | 6 | 17 | 0.333 | 1.38 | 9 | 16 | 4.83 | 79 | CN(c1c2c(c(O)c3ncccc13)C(=O)N(Cc1cc(Cl)c(F)cc1F)C2)S(C)(=O)=O | 2.8 |
| 5 | 52 |  |  |  |  |  |  |  | CC(=O)Nc1cc(F)ccc1CN1Cc2c(c(O)c3ncccc3c2N(C)S(C)(=O)=O)C1=O |  |
| 28 | 1.7 | 11.4 | 6.67 | 1.1 | 15 | 7 | 4.67 | 45 | CN(c1c2c(c(O)c3ncccc13)C(=O)N(Cc1ccc(F)cc1)C2)S(C)(=O)=O | 6.7 |
| 52 | 3.5 | 12 | 2.5 | 1.36 | 7 | 7.13 | 3.83 | 41 | CN(c1c2c(c(O)c3ncccc13)C(=O)N(Cc1ccc(F)c(Cl)c1)C2)S(C)(=O)=O | 3.4 |

From ChEMBL document CHEMBL1153964, “Tricyclic HIV integrase inhibitors V. SAR studies on the benzyl moiety” (Bioorg Med Chem Lett, 2009)
